Test results as given in ChEMBL document CHEMBL1154186, “Synthesis, kinase inhibitory potencies, and in vitro antiproliferative evaluation of new Pim kinase inhibitors” (J Med Chem, 2009).

Legend:
[1] = molecular target: Protein kinase C alpha type (Homo sapiens) (UniProt P17252); assay: Inhibition of PKCalpha assessed as residual enzyme activity at 10 uM relative to untreated control
Summary of the method: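 Histone H1 (0.1 mg/mL) as substrate, 20 µM [γ-33P]ATP, 10 mM Mg acetate. Run 30 min at 21 °C with 10 µM compound. Radiolabel captured on P81 filters. Expressed as % of uninhibited control, duplicates.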

[2] = molecular target: T1, Mitogen-activated protein kinase 12 (Homo sapiens) (UniProt P53778); assay: Inhibition of p38-gamma assessed as residual enzyme activity at 10 uM relative to untreated control
T1 sequence (whole entry): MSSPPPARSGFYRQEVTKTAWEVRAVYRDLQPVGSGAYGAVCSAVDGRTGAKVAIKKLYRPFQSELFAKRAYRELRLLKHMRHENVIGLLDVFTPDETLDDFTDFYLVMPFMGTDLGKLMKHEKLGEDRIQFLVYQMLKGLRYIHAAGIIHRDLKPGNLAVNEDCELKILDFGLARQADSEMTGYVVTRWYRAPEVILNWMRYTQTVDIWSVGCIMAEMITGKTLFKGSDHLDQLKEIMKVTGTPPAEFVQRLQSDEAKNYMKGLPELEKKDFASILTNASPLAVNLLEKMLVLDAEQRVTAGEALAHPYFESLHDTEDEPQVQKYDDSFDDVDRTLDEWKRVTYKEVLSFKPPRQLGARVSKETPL
Summary of the method: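 p38γ and p38δ MAPK run at 5 µM [γ-33P]ATP, and p38α at 50 µM, each with 10 mM Mg acetate. Buffer 50 mM Tris/HCl pH 7.5, 0.1 mM EGTA, 0.1% 2-mercaptoethanol. 10 µM compound, 30 min at 21 °C. P81 filter capture. Residual activity relative to control, duplicates.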

[3] = molecular target: Calcium/calmodulin-dependent protein kinase kinase 2 (Homo sapiens) (UniProt Q96RR4); assay: Inhibition of CAMKKbeta assessed as residual enzyme activity at 10 uM relative to untreated control
[4] = molecular target: Aurora kinase B (Homo sapiens) (UniProt Q96GD4); assay: Inhibition of AURORA B assessed as residual enzyme activity at 10 uM relative to untreated control
Summary of the method: (§1)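 Kinases of human origin, except CK1δ, which is rat. Run in 50 mM Tris/HCl pH 7.5, 0.1 mM EGTA, 0.1% 2-mercaptoethanol and 10 mM Mg acetate, with [γ-33P]ATP at 20 µM, 30 min at 21 °C. Acid-stopped and captured on P81 filters. Compound tested at 10 µM; residual % of uninhibited control, duplicate determinations.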

[5] = molecular target: Ribosomal protein S6 kinase alpha-3 (Homo sapiens) (UniProt P51812); assay: Inhibition of RSK2 assessed as residual enzyme activity at 10 uM relative to untreated control
[6] = molecular target: T2, Serine/threonine-protein kinase Sgk1 (Homo sapiens) (UniProt O00141); assay: Inhibition of SGK1 assessed as residual enzyme activity at 10 uM relative to untreated control
T2 sequence (whole entry): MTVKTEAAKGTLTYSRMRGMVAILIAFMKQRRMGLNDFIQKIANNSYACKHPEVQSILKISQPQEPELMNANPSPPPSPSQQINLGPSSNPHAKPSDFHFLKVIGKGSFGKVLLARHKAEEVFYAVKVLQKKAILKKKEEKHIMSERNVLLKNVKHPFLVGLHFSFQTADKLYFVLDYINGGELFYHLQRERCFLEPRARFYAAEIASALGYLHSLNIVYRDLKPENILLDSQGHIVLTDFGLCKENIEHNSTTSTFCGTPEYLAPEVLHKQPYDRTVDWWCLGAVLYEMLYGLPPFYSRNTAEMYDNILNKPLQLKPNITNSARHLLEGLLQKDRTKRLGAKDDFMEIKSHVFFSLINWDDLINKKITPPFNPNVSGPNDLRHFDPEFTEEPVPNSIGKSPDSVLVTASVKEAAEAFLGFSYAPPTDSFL
Summary of the method: (§2)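 Buffer Tris/HCl pH 7.5, EGTA and 2-mercaptoethanol. 30 min at 21 °C, compound at 10 µM. P81 filter read-out. Residual activity versus control, duplicates.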

[7] = molecular target: Mitogen-activated protein kinase 10 (Homo sapiens) (UniProt P53779); assay: Inhibition of JNK3 assessed as residual enzyme activity at 10 uM relative to untreated control
Summary of the method: (§3)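 Assayed with [γ-33P]ATP at 50 µM and 10 mM Mg acetate in 50 mM Tris/HCl pH 7.5, 0.1 mM EGTA, 0.1% 2-mercaptoethanol, 30 min, 21 °C. Phosphoric acid stop, P81 filter capture. ERK2 and Lck are mouse; AMPK is rat. 10 µM compound; % activity remaining relative to control without inhibitor, duplicates.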

[8] = molecular target: Serine/threonine-protein kinase Nek6 (Homo sapiens) (UniProt Q9HC98); assay: Inhibition of NEK6 assessed as residual enzyme activity at 10 uM relative to untreated control; summary of the method: as §3
[9] = molecular target: T3, MAP kinase-activated protein kinase 5 (Homo sapiens) (UniProt Q8IW41); assay: Inhibition of PRAK assessed as residual enzyme activity at 10 uM relative to untreated control
T3 sequence (whole entry): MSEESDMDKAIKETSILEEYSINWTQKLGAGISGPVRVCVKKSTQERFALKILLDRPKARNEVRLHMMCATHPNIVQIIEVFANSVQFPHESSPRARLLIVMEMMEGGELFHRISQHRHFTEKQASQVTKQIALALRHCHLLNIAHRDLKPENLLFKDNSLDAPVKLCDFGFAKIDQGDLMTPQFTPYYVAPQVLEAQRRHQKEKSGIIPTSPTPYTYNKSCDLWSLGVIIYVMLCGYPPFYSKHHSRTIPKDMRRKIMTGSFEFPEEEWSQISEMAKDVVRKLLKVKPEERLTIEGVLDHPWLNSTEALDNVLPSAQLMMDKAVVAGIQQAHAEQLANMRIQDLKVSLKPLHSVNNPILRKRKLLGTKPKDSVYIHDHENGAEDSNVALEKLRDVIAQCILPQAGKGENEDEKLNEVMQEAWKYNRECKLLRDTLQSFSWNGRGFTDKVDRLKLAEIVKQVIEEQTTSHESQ

[10] = molecular target: Mitogen-activated protein kinase 8 (Homo sapiens) (UniProt P45983); assay: Inhibition of JNK1 assessed as residual enzyme activity at 10 uM relative to untreated control; summary of the method: as §1
[11] = molecular target: Serine/threonine-protein kinase pim-2 (Homo sapiens) (UniProt Q9P1W9); assay: Inhibition of Pim-2 assessed as residual enzyme activity at 10 uM relative to untreated control
[12] = Inhibition of CK1 assessed as residual enzyme activity at 10 uM relative to untreated control
[13] = molecular target: Ribosomal protein S6 kinase beta-1 (Homo sapiens) (UniProt P23443); assay: Inhibition of S6K1 assessed as residual enzyme activity at 10 uM relative to untreated control; summary of the method: as §2
[14] = molecular target: Serine/threonine-protein kinase pim-1 (Homo sapiens) (UniProt P11309); assay: Inhibition of Pim-1 assessed as residual enzyme activity at 10 uM relative to untreated control
Serine/threonine-protein kinase pim-1 (Homo sapiens), sequence (P11309 whole entry, looked up): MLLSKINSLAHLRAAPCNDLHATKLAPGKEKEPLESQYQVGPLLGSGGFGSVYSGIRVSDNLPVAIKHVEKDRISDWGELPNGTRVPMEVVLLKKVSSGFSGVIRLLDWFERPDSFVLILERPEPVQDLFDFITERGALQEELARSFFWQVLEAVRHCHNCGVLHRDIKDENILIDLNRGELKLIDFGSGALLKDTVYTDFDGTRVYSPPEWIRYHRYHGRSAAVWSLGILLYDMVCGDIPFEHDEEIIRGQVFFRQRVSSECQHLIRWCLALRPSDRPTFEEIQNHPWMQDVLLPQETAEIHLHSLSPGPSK

Ribosomal protein S6 kinase alpha-3 (Homo sapiens), sequence (P51812 whole entry): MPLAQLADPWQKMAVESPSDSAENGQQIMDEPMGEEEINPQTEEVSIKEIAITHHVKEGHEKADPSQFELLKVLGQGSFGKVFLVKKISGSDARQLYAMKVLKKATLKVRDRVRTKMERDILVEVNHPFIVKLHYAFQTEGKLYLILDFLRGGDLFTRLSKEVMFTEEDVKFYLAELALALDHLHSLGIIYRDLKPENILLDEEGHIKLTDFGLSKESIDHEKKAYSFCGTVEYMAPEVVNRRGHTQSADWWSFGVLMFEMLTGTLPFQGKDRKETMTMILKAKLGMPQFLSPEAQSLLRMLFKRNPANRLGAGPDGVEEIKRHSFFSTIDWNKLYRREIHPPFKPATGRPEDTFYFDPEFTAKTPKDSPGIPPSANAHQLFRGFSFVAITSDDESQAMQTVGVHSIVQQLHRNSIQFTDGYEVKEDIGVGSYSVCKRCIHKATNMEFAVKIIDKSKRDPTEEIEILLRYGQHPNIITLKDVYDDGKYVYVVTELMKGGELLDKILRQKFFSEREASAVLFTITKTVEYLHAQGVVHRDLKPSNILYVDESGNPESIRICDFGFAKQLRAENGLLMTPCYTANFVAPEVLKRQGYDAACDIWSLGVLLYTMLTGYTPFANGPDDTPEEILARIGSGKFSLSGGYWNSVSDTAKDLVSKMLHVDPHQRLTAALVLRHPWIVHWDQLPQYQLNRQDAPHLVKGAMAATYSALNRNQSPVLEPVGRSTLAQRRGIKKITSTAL
Serine/threonine-protein kinase Nek6 (Homo sapiens), sequence (Q9HC98 whole entry): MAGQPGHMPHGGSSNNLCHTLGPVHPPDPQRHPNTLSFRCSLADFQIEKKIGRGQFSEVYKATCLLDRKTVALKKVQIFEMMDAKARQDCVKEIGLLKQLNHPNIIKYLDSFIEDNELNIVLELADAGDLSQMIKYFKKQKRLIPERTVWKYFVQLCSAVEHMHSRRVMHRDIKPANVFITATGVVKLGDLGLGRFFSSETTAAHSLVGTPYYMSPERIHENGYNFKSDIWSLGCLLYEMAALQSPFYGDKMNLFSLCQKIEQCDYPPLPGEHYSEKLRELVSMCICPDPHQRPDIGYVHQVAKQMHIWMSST
Mitogen-activated protein kinase 8 (Homo sapiens), sequence (P45983 whole entry): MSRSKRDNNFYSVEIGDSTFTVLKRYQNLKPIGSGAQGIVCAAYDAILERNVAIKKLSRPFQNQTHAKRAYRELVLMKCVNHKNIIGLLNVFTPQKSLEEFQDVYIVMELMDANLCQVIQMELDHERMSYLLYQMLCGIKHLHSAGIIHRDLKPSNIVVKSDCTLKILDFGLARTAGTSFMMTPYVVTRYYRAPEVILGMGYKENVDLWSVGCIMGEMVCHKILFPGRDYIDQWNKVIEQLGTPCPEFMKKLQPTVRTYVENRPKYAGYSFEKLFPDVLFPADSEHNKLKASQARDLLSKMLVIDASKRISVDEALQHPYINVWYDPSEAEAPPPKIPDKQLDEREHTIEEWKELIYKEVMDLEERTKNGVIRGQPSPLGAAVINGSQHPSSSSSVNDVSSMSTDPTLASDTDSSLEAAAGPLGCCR
Calcium/calmodulin-dependent protein kinase kinase 2 (Homo sapiens), sequence (Q96RR4 2-588 limits assumed): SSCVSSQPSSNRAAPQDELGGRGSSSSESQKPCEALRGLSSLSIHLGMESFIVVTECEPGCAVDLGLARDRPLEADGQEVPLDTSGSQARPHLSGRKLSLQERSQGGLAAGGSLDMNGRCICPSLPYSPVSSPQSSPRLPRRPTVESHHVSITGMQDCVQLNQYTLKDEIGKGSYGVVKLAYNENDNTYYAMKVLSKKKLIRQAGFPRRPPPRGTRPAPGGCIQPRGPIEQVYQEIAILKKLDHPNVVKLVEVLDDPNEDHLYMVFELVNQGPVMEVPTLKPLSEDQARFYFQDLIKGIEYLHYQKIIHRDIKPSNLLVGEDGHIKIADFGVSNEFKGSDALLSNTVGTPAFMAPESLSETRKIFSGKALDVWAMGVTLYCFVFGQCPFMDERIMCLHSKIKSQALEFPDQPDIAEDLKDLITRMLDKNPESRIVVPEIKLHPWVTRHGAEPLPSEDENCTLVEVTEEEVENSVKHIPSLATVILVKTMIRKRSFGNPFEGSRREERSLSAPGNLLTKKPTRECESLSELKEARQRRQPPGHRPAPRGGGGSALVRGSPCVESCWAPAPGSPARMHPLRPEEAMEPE
Ribosomal protein S6 kinase beta-1 (Homo sapiens), sequence (P23443 whole entry, looked up): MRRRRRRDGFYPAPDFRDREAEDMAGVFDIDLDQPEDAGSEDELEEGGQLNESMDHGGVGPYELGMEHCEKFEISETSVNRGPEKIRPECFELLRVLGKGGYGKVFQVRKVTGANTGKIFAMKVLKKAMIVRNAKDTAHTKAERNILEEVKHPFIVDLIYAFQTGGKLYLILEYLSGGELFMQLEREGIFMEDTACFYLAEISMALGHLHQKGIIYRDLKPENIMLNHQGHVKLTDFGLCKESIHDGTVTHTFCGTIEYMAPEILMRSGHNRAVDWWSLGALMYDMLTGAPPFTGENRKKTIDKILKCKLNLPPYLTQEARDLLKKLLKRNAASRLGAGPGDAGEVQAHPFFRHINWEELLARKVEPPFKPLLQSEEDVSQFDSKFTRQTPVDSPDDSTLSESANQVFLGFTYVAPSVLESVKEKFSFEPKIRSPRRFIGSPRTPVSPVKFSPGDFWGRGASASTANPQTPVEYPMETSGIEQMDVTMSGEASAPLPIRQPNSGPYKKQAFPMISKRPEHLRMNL
Mitogen-activated protein kinase 10 (Homo sapiens), sequence (P53779 whole entry): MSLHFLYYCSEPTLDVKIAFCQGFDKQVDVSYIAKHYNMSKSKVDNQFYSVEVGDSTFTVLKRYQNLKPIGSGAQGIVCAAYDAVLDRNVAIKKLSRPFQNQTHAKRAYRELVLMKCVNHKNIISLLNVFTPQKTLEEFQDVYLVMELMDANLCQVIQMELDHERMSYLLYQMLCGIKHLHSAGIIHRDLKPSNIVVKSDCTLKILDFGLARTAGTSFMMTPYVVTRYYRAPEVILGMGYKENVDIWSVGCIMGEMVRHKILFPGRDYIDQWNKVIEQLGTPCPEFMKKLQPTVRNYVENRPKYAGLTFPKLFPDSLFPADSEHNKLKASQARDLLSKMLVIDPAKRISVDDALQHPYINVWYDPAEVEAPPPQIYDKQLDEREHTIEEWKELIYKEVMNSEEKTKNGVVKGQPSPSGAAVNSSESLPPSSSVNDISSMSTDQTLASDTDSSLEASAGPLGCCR
Aurora kinase B (Homo sapiens), sequence (Q96GD4 whole entry): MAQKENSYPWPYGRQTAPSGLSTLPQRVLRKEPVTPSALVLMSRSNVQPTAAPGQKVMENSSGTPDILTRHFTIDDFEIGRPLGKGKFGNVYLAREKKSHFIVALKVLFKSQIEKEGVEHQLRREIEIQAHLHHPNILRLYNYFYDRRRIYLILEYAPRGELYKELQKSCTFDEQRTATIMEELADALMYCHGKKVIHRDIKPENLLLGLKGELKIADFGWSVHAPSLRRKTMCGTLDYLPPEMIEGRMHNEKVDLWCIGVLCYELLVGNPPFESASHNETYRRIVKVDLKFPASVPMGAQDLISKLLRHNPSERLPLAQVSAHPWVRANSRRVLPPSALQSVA
Serine/threonine-protein kinase pim-2 (Homo sapiens), sequence (Q9P1W9 whole entry, looked up): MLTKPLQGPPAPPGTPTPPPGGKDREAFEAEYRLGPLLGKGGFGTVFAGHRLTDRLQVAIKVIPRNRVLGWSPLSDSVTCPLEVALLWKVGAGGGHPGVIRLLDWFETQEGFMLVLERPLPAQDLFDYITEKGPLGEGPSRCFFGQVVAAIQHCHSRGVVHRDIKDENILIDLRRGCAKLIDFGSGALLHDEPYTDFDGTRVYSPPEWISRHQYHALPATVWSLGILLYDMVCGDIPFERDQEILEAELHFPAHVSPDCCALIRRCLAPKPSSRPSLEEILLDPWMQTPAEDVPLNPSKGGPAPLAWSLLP

Activity [1] [%] | Activity [2] [%] | Activity [3] [%] | Activity [4] [%] | Activity [5] [%] | Activity [6] [%] | Activity [7] [%] | Activity [8] [%] | Activity [9] [%] | Activity [10] [%] | Activity [11] [%] | Activity [12] [%] | Activity [13] [%] | Activity [14] [%] | SMILES
84 | 74 | 56 | 68 | 77 | 64 | 113 | 78 | 72 | 102 | – | – | – | – | O=Cc1c[nH]c2c1ccc1c3ccccc3[nH]c12
111 | 111 | 93 | 67 | 99 | 82 | 108 | 90 | 97 | 102 | 62 | 107 | 89 | 20 | c1ccc2c(c1)[nH]c1c2ccc2cc[nH]c21
103 | 111 | 87 | 67 | 107 | 102 | 111 | 71 | 114 | 116 | 77 | 99 | 87 | 53 | c1ccc2c(c1)[nH]c1c3cc[nH]c3ccc21
95 | 109 | 102 | 92 | 78 | 105 | 96 | 86 | 114 | 113 | 102 | 113 | 82 | 79 | O=Cc1c[nH]c2ccc3c4ccccc4[nH]c3c12
